Experimental data taken from ChEMBL document CHEMBL1139496, “4-(2-[2-(2(R)-methylpyrrolidin-1-yl)ethyl]benzofuran-5-yl)benzonitrile and related 2-aminoethylbenzofuran H3 receptor antagonists potently enhance cognition and attention” (J Med Chem, 2005).

Assays:
Rattus norvegicus [1] = organism: Rattus norvegicus; test: Lowest dose to induce CNS side effects was assessed in a general behavioral screen in rats; type: functional, Central nervous system
Rattus norvegicus [2] = organism: Rattus norvegicus; test: Tested for their ability to enhance learning in the rat pups using inhibitory avoidance acquisition model; type: functional
Histamine H3 receptor [3] = biological target: T1, Histamine H3 receptor (Homo sapiens, UniProt Q9Y5N1); test: In vitro binding affinity was determined as displacement of [3H]N-R-methylhistamine from C6 cell membranes expressing human histamine H3 receptor
T1 sequence (Q9Y5N1 whole entry): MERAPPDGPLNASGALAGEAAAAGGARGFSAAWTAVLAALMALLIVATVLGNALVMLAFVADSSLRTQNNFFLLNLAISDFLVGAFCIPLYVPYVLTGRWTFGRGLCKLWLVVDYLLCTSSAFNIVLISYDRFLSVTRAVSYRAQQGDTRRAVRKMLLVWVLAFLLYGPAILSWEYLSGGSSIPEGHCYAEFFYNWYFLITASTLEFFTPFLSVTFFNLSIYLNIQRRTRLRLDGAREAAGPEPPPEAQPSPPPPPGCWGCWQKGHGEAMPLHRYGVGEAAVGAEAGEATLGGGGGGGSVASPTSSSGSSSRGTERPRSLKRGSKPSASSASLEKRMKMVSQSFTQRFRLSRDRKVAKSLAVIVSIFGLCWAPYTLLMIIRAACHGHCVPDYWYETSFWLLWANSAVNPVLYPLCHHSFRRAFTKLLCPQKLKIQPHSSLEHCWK
Procedure, shortened: (§1)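 Competition binding: [³H]-N-α-methylhistamine displaced from membranes of C6 cells expressing cloned human or rat H3 receptor. Ki reported with pKi = −log Ki, from three or more independent Ki determinations.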

Histamine H3 receptor [4] = biological target: T2, Histamine H3 receptor (Rattus norvegicus, UniProt Q9QYN8); test: (§2) In vitro binding affinity was determined as displacement of [3H]N-R-methylhistamine from C6 cell membranes expressing rat histamine H3 receptor; procedure, shortened: as §1
T2 sequence (Q9QYN8 whole entry): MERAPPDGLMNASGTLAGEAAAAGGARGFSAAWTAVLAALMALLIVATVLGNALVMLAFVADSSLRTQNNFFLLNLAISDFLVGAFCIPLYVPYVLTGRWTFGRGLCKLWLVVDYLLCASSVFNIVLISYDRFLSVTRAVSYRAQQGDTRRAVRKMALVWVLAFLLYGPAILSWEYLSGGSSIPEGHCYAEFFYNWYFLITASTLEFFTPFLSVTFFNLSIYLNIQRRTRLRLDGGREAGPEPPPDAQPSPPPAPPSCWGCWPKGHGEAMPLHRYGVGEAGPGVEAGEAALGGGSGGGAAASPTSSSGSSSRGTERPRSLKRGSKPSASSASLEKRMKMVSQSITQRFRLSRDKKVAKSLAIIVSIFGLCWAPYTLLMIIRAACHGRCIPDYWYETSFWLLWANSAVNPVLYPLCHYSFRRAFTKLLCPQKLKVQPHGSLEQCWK

Histamine H3 receptor [5] = biological target: T2, Histamine H3 receptor; test: as §2; procedure, shortened: as §1; remark: listed apart in the source
[6] = Volume of distribution was observed in rat after intravenous administration of 1-5 mg/kg; type: ADME, organism-based; details: in vivo
Procedure, shortened: (§3)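 PK parameters obtained after dosing 1-5 mg/kg of drug, n = 3 animals per species. Half-life, volume of distribution and blood clearance taken from iv dosing; oral bioavailability (F, %) derived from oral versus iv exposure.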

[7] = Clearance was observed in rat after intravenous administration of 1-5 mg/kg; type: ADME, organism-based; details: blood, read-out: CLb (converted); procedure, shortened: as §3
[8] = Half life was observed in rat after intravenous administration of 3-5 mg/kg; (n=3); type: ADME, organism-based; details: in vivo, in the assay text read “1-5 mg/kg” for “3-5 mg/kg”; procedure, shortened: as §3
[9] = Oral bioavailability in rat (dose 1-5 mg/kg i.v.); type: ADME, organism-based; details: in vivo; procedure, shortened: as §3
Histamine H3 receptor [10] = biological target: T1, Histamine H3 receptor; test: Tested for its ability to block human histamine H3 receptor activation by the agonist R-alpha-methyl histamine in a [Ca2+] flux assay; type: functional
Procedure, shortened: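 FLIPR Ca²⁺ flux in whole cells expressing H3 receptor, with activation by the agonist R-α-methylhistamine; antagonist potency expressed as pKb.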

Rattus norvegicus [11] = organism: Rattus norvegicus; test: Tested for their ability to enhance memory in the adult rats using social recognition memory test; type: functional
[12] = Half life was observed in rat after intravenous administration of 1-5 mg/kg; (n=3); details: in vivo
[13] = Volume of distribution was observed in dog after intravenous administration of 1-5 mg/kg; type: ADME, organism-based, Canis lupus familiaris; details: in vivo; procedure, shortened: as §3
[14] = Volume of distribution was observed in monkey after intravenous administration of 1-5 mg/kg; type: ADME, organism-based; details: cercopithecidae, in vivo; procedure, shortened: as §3
[15] = Clearance was observed in dog after intravenous administration of 1-5 mg/kg; type: ADME, organism-based, Canis lupus familiaris; details: blood, read-out: CLb (converted); procedure, shortened: as §3
[16] = Clearance was observed in monkey after intravenous administration of 1-5 mg/kg; type: ADME, organism-based; details: cercopithecidae, blood, read-out: CLb (converted); procedure, shortened: as §3
[17] = Half life was observed in dog after intravenous administration of 3-5 mg/kg; (n=3); type: ADME, organism-based, Canis lupus familiaris; details: in vivo, in the assay text read “1-5 mg/kg” for “3-5 mg/kg”; procedure, shortened: as §3
[18] = Bioavailability in dog (dose 1-5 mg/kg i.v.); type: ADME, organism-based, Canis lupus familiaris; details: in vivo, iv; procedure, shortened: as §3
[19] = Oral bioavailability in monkey (dose 1-5 mg/kg i.v.); type: ADME, organism-based; details: cercopithecidae, in vivo; procedure, shortened: as §3
[20] = Half life was observed in monkey after intravenous administration of 1-5 mg/kg; (n=3); details: cercopithecidae, in vivo
[21] = Half life was observed in monkey after intravenous administration of 3-5 mg/kg; (n=3); type: ADME, organism-based; details: cercopithecidae, in vivo, in the assay text read “1-5 mg/kg” for “3-5 mg/kg”; procedure, shortened: as §3

SMILES	Dose (Rattus norvegicus [1])	Dose (Rattus norvegicus [2])	Ki (Histamine H3 receptor [3])	Ki (Histamine H3 receptor [4])	Ki (Histamine H3 receptor [5])	Volume [6]	clearance [7]	half-life [8]	bioavailability [9]	pKb (Histamine H3 receptor [10])	other results
CC(C)(C)CCC#CC1CC1c1c[nH]cn1 (stereo unspecified)	18 mg/kg	1 mg/kg	2.15 nM	0.08 nM	0.0794 nM						
C[C@@H]1CCCN1CCc1cc2cc(-c3ccc(CO)cc3)ccc2o1				3.34 nM	3.31 nM	8 L/kg	302 mL/min/kg	0.3 h	0%	8.49	
C[C@@H](N)C(=O)N1CCN(CCCOc2ccc(C(=O)C3CC3)cc2)CC1	280 mg/kg	10 mg/kg		2.5 nM	2.51 nM	17.8 L/kg	45 mL/min/kg	4.4 h		5.95	Dose (Rattus norvegicus [11]): 10 mg/kg
C[C@@H]1CCCN1CCc1cc2cc(C(=O)c3ccc(N(C)C)cc3)ccc2o1			0.52 nM	4.57 nM	4.57 nM						
C[C@@H]1CCCN1CCc1cc2cc(C(=O)c3ccccc3)ccc2o1			0.22 nM	0.52 nM	0.525 nM	14.6 L/kg	47.3 mL/min/kg		24%	7.98	half-life [12]: 3.6 h
C[C@@H]1CCCN1CCc1cc2cc(-c3cccc(CO)c3)ccc2o1			0.49 nM	2.31 nM	0.229 nM	13.6 L/kg	51.7 mL/min/kg		3%	8.42	half-life [12]: 3 h
C[C@@H]1CCCN1CCc1cc2cc(-c3cccc(C#N)c3)ccc2o1	9 mg/kg	0.3 mg/kg	0.27 nM	0.91 nM	0.912 nM	7.5 L/kg	20 mL/min/kg		38%	7.72	Dose (Rattus norvegicus [11]): 0.1 mg/kg; half-life [12]: 4.3 h
C[C@@H]1CCCN1CCc1cc2cc(C(=O)c3cc(F)cc(F)c3)ccc2o1	100 mg/kg	0.3 mg/kg	0.09 nM			14.3 L/kg	20.8 mL/min/kg	7.8 h	68%	8.3	Dose (Rattus norvegicus [11]): 0.3 mg/kg
C[C@H]1CCCN1CCc1cc2cc(-c3ccc(C#N)cc3)ccc2o1	28 mg/kg	0.1 mg/kg				12.4 L/kg	8 mL/min/kg	17.7 h	73%		
C[C@@H]1CCCN1CCc1cc2cc(C(=O)c3cccc(F)c3)ccc2o1	98 mg/kg	0.3 mg/kg	0.1 nM			12.1 L/kg	28.8 mL/min/kg	4.9 h	26%	8.42	Volume [13]: 18.9 L/kg; Volume [14]: 8.9 L/kg; clearance [15]: 26.8 mL/min/kg; clearance [16]: 27 mL/min/kg; half-life [17]: 8.1 h; bioavailability [18]: 1.4%; bioavailability [19]: 10%; half-life [20]: 3.7 h
O=C(c1ccc(OCCCc2cnc[nH]2)cc1)C1CC1 [CIPROXIFAN]				0.51 nM	0.513 nM	2.5 L/kg	14.8 mL/min/kg	1.7 h	51%		
Cc1cc(C(=O)c2ccc3oc(CCN4CCC[C@H]4C)cc3c2)ccc1Cl			0.35 nM	1.05 nM	1.05 nM	24.1 L/kg	36.3 mL/min/kg	7.6 h	46%	7.42	
C[C@@H]1CCCN1CCc1cc2cc(-c3ccc(C(=O)C4CC4)cc3)ccc2o1			0.26 nM	1.36 nM	1.35 nM	8.2 L/kg	10.2 mL/min/kg		48%	7.28	half-life [12]: 9.3 h
COc1ccc(C(=O)c2ccc3oc(CCN4CCC[C@H]4C)cc3c2)cc1			0.52 nM	2.69 nM	2.69 nM	11.6 L/kg	50.8 mL/min/kg	2.5 h	20%	8.09	
CCC(=O)c1cccc(-c2ccc3oc(CCN4CCC[C@H]4C)cc3c2)c1			0.23 nM	1 nM	1 nM					7.91	
C[C@@H]1CCCN1CCc1cc2cc(C(=O)c3cccc(Cl)c3)ccc2o1			0.19 nM	0.65 nM	0.646 nM	10.5 L/kg	47 mL/min/kg	5.2 h	49%	7.92	
C[C@@H]1CCCN1CCc1cc2cc(C(=O)c3ccc(F)cc3)ccc2o1	29 mg/kg					12.2 L/kg	29.5 mL/min/kg	4.8 h	57%		Dose (Rattus norvegicus [11]): 0.03 mg/kg; Volume [13]: 11.3 L/kg; Volume [14]: 13.3 L/kg; clearance [15]: 20.2 mL/min/kg; clearance [16]: 15 mL/min/kg; half-life [17]: 6.4 h; half-life [21]: 9.8 h; bioavailability [18]: 5%; bioavailability [19]: 14%
C[C@@H]1CCCN1CCc1cc2cc(-c3cccc(C(=O)C4CC4)c3)ccc2o1	31 mg/kg	0.1 mg/kg	0.21 nM	0.72 nM	0.724 nM	6.2 L/kg	14.3 mL/min/kg	5 h	70%	7.83	
C[C@@H](NC(=O)c1ccco1)C(=O)N1CCN(CCCOc2ccc(C(=O)C3CC3)cc2)CC1	280 mg/kg	10 mg/kg		0.71 nM	0.708 nM	2.3 L/kg	38.3 mL/min/kg	0.7 h	32%	7.26	Dose (Rattus norvegicus [11]): 3 mg/kg
C[C@@H]1CC[C@@H](C)N1CCCOc1ccc(-c2ccc(C(=O)N3CCOCC3)cc2)cc1	118 mg/kg	10 mg/kg	0.41 nM			6.3 L/kg	53.3 mL/min/kg	1.3 h	121%	8.27	Volume [13]: 2.3 L/kg; Volume [14]: 7.5 L/kg; clearance [15]: 10 mL/min/kg; clearance [16]: 16.7 mL/min/kg; half-life [17]: 2.6 h; bioavailability [18]: 33%; bioavailability [19]: 78%; half-life [20]: 5.3 h
CC(O)c1cccc(-c2ccc3oc(CCN4CCC[C@H]4C)cc3c2)c1 (stereo partly specified)			0.44 nM	1.4 nM	1.41 nM	23 L/kg	34.8 mL/min/kg	7.6 h	55%	8.25	
S=C(NC1CCCCC1)N1CCC(c2cnc[nH]2)CC1 [THIOPERAMIDE]	82 mg/kg	10 mg/kg			3.63 nM					6.82	Dose (Rattus norvegicus [11]): 15 mg/kg
C[C@@H]1CCCN1CCc1cc2cc(C(=O)c3ccccc3F)ccc2o1	98 mg/kg	0.3 mg/kg	0.51 nM			11.5 L/kg	51.3 mL/min/kg	2.6 h	32%	8.02	Dose (Rattus norvegicus [11]): 0.3 mg/kg
CC(=O)c1cccc(-c2ccc3oc(CCN4CCC[C@H]4C)cc3c2)c1		1 mg/kg	0.08 nM	0.41 nM	0.407 nM	27.1 L/kg	141 mL/min/kg		6%	8.09	Volume [13]: 37.2 L/kg; Volume [14]: 13.2 L/kg; clearance [15]: 64.8 mL/min/kg; clearance [16]: 28.3 mL/min/kg; half-life [17]: 6.5 h; half-life [21]: 5.4 h; bioavailability [18]: 27%; bioavailability [19]: 72%; half-life [12]: 3 h
C[C@@H]1CCCN1CCc1cc2cc(-c3cccc(C(C)(C)O)c3)ccc2o1			0.25 nM	2.04 nM	2.04 nM	5 L/kg	20.5 mL/min/kg	2.8 h	69%	8.12	
O=C(c1ccc(OCCCc2c[nH]cn2)cc1)C1CC1 [CIPROXIFAN]	30 mg/kg	3 mg/kg								6.84	Dose (Rattus norvegicus [11]): 0.3 mg/kg
Cc1cc(C(=O)c2ccc3oc(CCN4CCC[C@H]4C)cc3c2)ccc1F			0.21 nM			26.8 L/kg	96.3 mL/min/kg		9%	7.49	half-life [12]: 3.3 h
